# Screening results from PubChem.
# The list is not random: actives were taken first. Their share in the collection is about 2.3%.
# TRPC4 block: blocks the mouse TRPC4 cation channel; Q9QUQ5; HEK293 TRPC4beta/mu-opioid, DAMGO-evoked Fluo4 calcium flux; stronger effect = lower value; B-score at 10 µM; 0.39% of 300,000 active; AID 2247;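 active means B-score over 3 SD under the library average, no early fluorescence shift, positive overall ratio signal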
# Target sequence (Q9QUQ5 whole entry, looked up): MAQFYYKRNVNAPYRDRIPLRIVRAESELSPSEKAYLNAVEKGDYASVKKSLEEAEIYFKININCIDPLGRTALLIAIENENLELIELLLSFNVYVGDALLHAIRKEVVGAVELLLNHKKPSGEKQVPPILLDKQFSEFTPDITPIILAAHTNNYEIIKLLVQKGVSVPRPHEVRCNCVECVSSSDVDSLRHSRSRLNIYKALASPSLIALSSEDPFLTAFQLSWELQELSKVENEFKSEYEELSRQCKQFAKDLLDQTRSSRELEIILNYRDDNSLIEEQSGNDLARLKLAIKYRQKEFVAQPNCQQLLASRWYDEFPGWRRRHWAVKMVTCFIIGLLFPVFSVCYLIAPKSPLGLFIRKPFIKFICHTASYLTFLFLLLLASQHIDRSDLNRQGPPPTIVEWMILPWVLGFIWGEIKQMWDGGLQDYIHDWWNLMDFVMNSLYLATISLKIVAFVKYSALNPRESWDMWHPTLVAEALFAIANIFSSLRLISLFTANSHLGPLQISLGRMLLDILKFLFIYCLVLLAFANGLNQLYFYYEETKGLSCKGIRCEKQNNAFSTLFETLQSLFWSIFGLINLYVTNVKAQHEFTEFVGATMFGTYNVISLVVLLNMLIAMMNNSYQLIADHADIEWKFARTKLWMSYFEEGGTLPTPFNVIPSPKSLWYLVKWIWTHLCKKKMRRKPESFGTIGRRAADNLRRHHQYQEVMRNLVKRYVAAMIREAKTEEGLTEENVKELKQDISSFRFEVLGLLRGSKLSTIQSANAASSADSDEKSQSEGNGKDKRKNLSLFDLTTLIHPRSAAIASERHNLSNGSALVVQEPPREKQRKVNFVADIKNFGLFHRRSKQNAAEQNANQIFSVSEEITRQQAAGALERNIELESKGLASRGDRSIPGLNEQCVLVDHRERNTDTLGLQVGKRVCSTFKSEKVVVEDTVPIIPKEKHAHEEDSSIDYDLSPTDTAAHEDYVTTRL
#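 System: stable TRPC4beta/mu-opioid receptor HEK293 cells; Dosing: single-point compound dosing; Measured by: Fluo4 Ca2+ flux fluorescence; Read-out basis: per-well B score of integrated baseline-normalized Fluo4 ratio.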
# TRPC4 potent: allosterically enhances the mouse TRPC4 cation channel; 0.42% of 310,000 active; HEK293 TRPC4beta/mu-opioid, DAMGO EC20, Fluo-4 Ca2+ flux; stronger effect = higher value; B-score at 10 µM; AID 2227; Q9QUQ5;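 active means B-score of calcium response area above 5 SD of library B-scores, with initial fluorescence ratio within 5 SD of library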;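 further: B-score of integrated fluorescence ratio over time as area under calcium response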
# TRPC4 agonist: activators of mouse TRPC4 channel | HEK293 TRPC4beta/mu-opioid, Fluo4 calcium fluorescence; stronger effect = higher value | B-score at 10 µM | 0.49% of 310,000 active | AID 2237;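 active means B-score above 5 SD of library B-scores, and initial fluorescence ratio not above library mean plus 5 SD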;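 further: positive B-score marks a calcium rise read as TRPC4 activation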
#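 Technique: kinetic Fluo4 calcium fluorescence; Test system: TRPC4beta and mu-opioid receptor HEK293 stable cells; Measure: B-scored integrated calcium fluorescence ratio; Benchmarks: low control buffer alone, high control maximal DAMGO; Schedule: 45 min room-temperature Fluo4 loading, 110 s read.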
# TRPC6 inhibitor: mouse TRPC6 channel inhibition | Q61143 | HEK293-TRPC6, membrane potential dye, ACh-evoked depolarization; stronger effect = lower value | B-score at 10 µM | 1.1% of 310,000 active;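 active means B-score under library mean minus 3 SD, initial fluorescence not abnormally high, positive integrated signal ratio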;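 further: B-score derived from integrated fluorescence ratio over the kinetic read; more negative B-score means stronger inhibition of depolarization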
# TRPC6 act: mouse TRPC6 channel activation; HEK293-TRPC6 membrane potential dye fluorescence; stronger effect = higher value; B-score at 10 µM; Q61143; 0.13% of 310,000 active;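 active means B-score of the integrated fluorescence ratio above library mean plus 3 SD, and starting fluorescence ratio within library mean plus 5 SD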;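 further: higher score means more depolarization so channel activation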
# TRPC4 spec 2: mouse TRPC4 off-target activity of TRPC6 inhibitors, second screen; shares compounds with TRPC6 inhibitor; HEK293 TRPC4/MOR, membrane potential dye fluorescence; channel activated by saturating DAMGO dose; inhibition, % at 10 µM; 42% of 920 active;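 active means compounds whose fluorescence signal differed from control wells by over 3 SD, either direction, in both duplicate plates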
# TRPC4 spec: mouse TRPC4 off-target activity of TRPC6 inhibitors; shares compounds with TRPC6 inhibitor; HEK293 TRPC4/mu-opioid, membrane potential fluorescence; 61% of 920 active; activity change, negative = inhibition, % at 10 µM;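 active means rise or fall in signal beyond 3 SD of buffer-only wells in both replicate plates, either sign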;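 further: integrated kinetic ratio of fluorescence range over baseline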
# HEK293 MPD ctr 2-1: second counter-screen for TRPC6 inhibitors: parental HEK293 cells; shares compounds with TRPC6 inhibitor; 31% of 920 active; AID 2779; parental HEK293 membrane potential dye fluorescence; maximal acetylcholine challenge after compound addition; signal change vs control, % at 10 µM;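 active means membrane potential signal moving either way by over 3 SD of the maximum-effect control, in both duplicate plates, meaning non-specific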
# HEK293 MPD ctr-1: parental HEK293 nonspecific activity of TRPC6 inhibitors; 60% of 920 active; membrane potential signal change, % at 10 µM; shares compounds with TRPC6 inhibitor; parental HEK293 membrane potential dye fluorescence;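 active means membrane potential signal shifting up or down by more than 3 SD of buffer-only wells, on both duplicate plates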
# HEK293 MPD ctr-2: checks TRPC6 modulator effects in parental HEK293 cells; 51% of 2,400 active; membrane potential signal change, % at 10 µM; membrane potential dye fluorescence; shares compounds with TRPC6 inhibitor;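 active means membrane potential signal moves up or down beyond 5 SD from buffer-only wells, on both duplicate plates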
# HEK293 MPD ctr 2-2: second counter-screen for TRPC6 modulators: effect in parental HEK293 cells | shares compounds with TRPC6 inhibitor | membrane potential dye fluorescence; after compound, maximal acetylcholine stimulation | inhibition, % at 10 µM | 14% of 2,400 active;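 active means membrane potential signal drops by more than 5 SD from the mean control signal, in both duplicate plates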;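 further: plate controls were acetylcholine ECmax control wells for no effect and buffer only wells for full effect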
# TRPC4/MOR mod: selectivity of TRPC6 modulators against mouse TRPC4; 69% of 2,400 active; percent change from control (negative = decrease, positive = increase), % at 10 µM; shares compounds with TRPC6 inhibitor; AID 488927; HEK293 TRPC4/mu-opioid, membrane potential fluorescence;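 active means membrane potential signal moved up or down beyond 5 SD of buffer control wells, in both duplicate plates, actives on both sides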;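 further: plate controls were assay buffer wells for no effect and DAMGO maximal-effect wells for full effect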
# TRPC4 ctr inh 2: second check of whether TRPC6 modulators also affect mouse TRPC4; 55% of 2,400 active; HEK293 TRPC4/mu-opioid, membrane potential dye fluorescence; stimulated with maximal-effect DAMGO; AID 488928; shares compounds with TRPC6 inhibitor; inhibition, % at 10 µM;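 active means drop in membrane potential signal beyond 5 SD of the control wells in both duplicate plates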;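 further: TRPC4 counter screen for TRPC6 hits run under conditions tuned for TRPC6 not TRPC4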
# TRPC6 inh conf: mouse TRPC6 inhibitor confirmation | shares compounds with TRPC6 inhibitor | HEK293-TRPC6, membrane potential dye, ACh-evoked depolarization | inhibition, % at 10 µM | 43% of 3,300 active | AID 488960;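 active means fluorescence ratio falls more than 5 SD below the full-stimulation control mean, in both duplicate runs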;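 further: integrated fluorescence ratio of peak minus minimum over baseline after agonist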
# TRPC6 act conf: confirmation of mouse TRPC6 activators | shares compounds with TRPC6 inhibitor | HEK293-TRPC6 membrane potential dye fluorescence, FDSS | activation, % at 10 µM | 11% of 2,800 active | AID 488961;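 active means ratio signal rise beyond 5 SD above unstimulated control wells' mean, seen in both duplicate runs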;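 further: plate controls were buffer EC0 wells for no effect and acetylcholine ECmax response for full effect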
# Starred values were filed as active, the others as inactive; i = inactive; · = not tested or not shown.
SMILES,TRPC4 block,TRPC4 potent,TRPC4 agonist,TRPC6 inhibitor,TRPC6 act,HEK293 MPD ctr-2,HEK293 MPD ctr 2-2,TRPC4/MOR mod,TRPC4 ctr inh 2,TRPC6 inh conf,TRPC6 act conf,others
c1ccc(C(c2ccccc2)c2noc(CN3CCN(C4CCCC4)CC3)n2)cc1,i,i,i,-5.17*,i,124.0%*,i,15.0%*,i,i,·,
CC(=O)Nc1ccc(N2C(=O)CSC2c2ccccc2)cc1 (stereo not given),i,i,i,i,i,·,·,·,·,·,·,
CCN1CCN(CCCNC(=O)c2ccc3c(c2)N(Cc2ccc(C)cc2)CCS3)CC1,i,i,i,-5.17*,i,i,i,i,74.0%*,57.0%*,i,
CC1CCN(C2=C(NS(=O)(=O)c3ccc(Br)cc3)C(=O)c3ccccc3C2=O)CC1,i,i,i,i,i,·,·,·,·,·,·,
Cc1ccc(OCC(=O)NNC(=O)c2cccnc2)cc1C,i,i,i,-5.71*,i,i,i,i,i,i,i,
Cc1cccc2c(=O)cc(C)n(CC(=O)N3CCCCC3)c12,i,i,i,-6.18*,i,-260.5%*,i,-46.5%*,28.5%*,i,i,
COc1cc(N2CCCC2)c(OC)cc1C=O,i,i,i,-7.89*,i,·,·,·,·,i,i,TRPC4 spec 2=i;TRPC4 spec=i;HEK293 MPD ctr 2-1=249.5%*;HEK293 MPD ctr-1=i
COc1cc(C2NC(=O)NC(C)=C2C(=O)OCC2CCCCC2)ccc1O (stereo not given),i,i,i,i,i,·,·,·,·,·,·,
COc1ccccc1CNC(=O)COC(=O)c1nccnc1N,i,i,i,i,i,·,·,·,·,·,·,
Cc1ccc(C)c(NC(=O)C2CCCN2/C=C/C(=O)C(F)(F)F)c1 (stereo not given),i,i,i,i,i,·,·,·,·,·,·,
Cc1ccc(-c2nn(-c3cccc(F)c3)cc2CN2CCN(c3ccccn3)CC2)o1,i,i,i,i,i,·,·,·,·,·,·,
c1ccc(-c2nc(N3CCCCCC3)c3ccccc3n2)nc1,i,i,i,-9.7*,i,-202.0%*,70.0%*,-30.5%*,73.0%*,62.5%*,i,
CC(=O)Nc1ccc(S(=O)(=O)NC2=C(N3CCN(Cc4ccccc4)CC3)C(=O)c3ccccc3C2=O)cc1,-6*,i,i,-6.56*,i,-224.5%*,i,-34.0%*,90.5%*,68.0%*,i,
Cc1ccc(S(=O)(=O)N2CCCC2C(=O)NCc2ccccc2F)cc1 (stereo not given),i,i,i,i,i,·,·,·,·,·,·,
COc1ccc(CCNC(=O)c2cc3c(=O)n4ccccc4nc3n(CCCN3CCOCC3)c2=N)cc1OC,i,i,i,i,i,·,·,·,·,·,·,
Nc1nc(N2CCN(C/C=C/c3ccccc3)CC2)nc2ccccc12,i,i,i,-6.69*,i,·,·,·,·,88.1%*,i,TRPC4 spec 2=18.0%*;TRPC4 spec=-21.2%*;HEK293 MPD ctr 2-1=i;HEK293 MPD ctr-1=i
CN1CCN(/N=C/c2ccc(N(c3ccccc3)c3ccccc3)cc2)CC1,i,i,i,i,i,·,·,·,·,·,·,
CC1CCN(Cc2c(O)ccc3c(=O)c(-c4nc5ccccc5s4)c(N)oc23)CC1,i,i,i,i,i,·,·,·,·,·,·,
Cc1cccc(NC(=S)NC(C)CCc2ccccc2)c1 (stereo not given),i,i,i,i,i,·,·,·,·,·,·,
CCN(CC)c1ccc(CNc2nc3ccccc3n2CCN2CCCCC2)cc1,i,i,119*,-5.91*,i,i,i,31.5%*,97.0%*,51.5%*,i,
COc1ccc(Nc2nc(-c3ccccc3)nc3ccccc23)c(OC)c1,i,i,i,i,i,·,·,·,·,·,·,
Cc1cc(C)nc(/N=C(\N)N2CCc3ccccc32)n1,i,i,i,-6.36*,i,i,i,-11.5%*,46.0%*,i,i,
CCOC(=O)N1CCN(S(=O)(=O)c2cc(Br)cnc2N)CC1,i,i,i,-7.22*,i,·,·,·,·,i,i,TRPC4 spec 2=i;TRPC4 spec=i;HEK293 MPD ctr 2-1=i;HEK293 MPD ctr-1=i
Cc1cccc(-c2nc(CN3CCCC(C(=O)NC4CCC(C)CC4)C3)c(C)o2)c1 (stereo not given),i,i,i,-6.55*,i,182.5%*,i,33.0%*,46.5%*,i,·,
CCc1ccc(OCC2NCCc3cc(OC)c(OC)cc32)cc1 (stereo not given),i,i,i,-5.82*,i,i,i,i,45.5%*,i,i,
COC(=O)CNC(=O)c1sc2ncn(CC(=O)Nc3ccc(C)c(Cl)c3)c(=O)c2c1C,i,i,i,i,i,·,·,·,·,·,·,
O=C(NCc1cccnc1)c1cccn2c(=O)c3sccc3nc12,i,i,i,-7.33*,i,·,·,·,·,i,i,TRPC4 spec 2=i;TRPC4 spec=-25.7%*;HEK293 MPD ctr 2-1=i;HEK293 MPD ctr-1=-340.5%*
CCOc1ccc(-c2c[n+]3c(n2-c2ccccc2)CCCCC3)cc1,i,i,i,-5*,i,i,i,i,i,i,i,
